Columns and labels:
[1] = Therapeutic index, ratio of TC50 for human HuH-7-Luc/Neo-ET cells to EC50 for HCV infected in human HuH7-Luc/Neo-ET cells; assay type: toxicity
Outline: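 Therapeutic index calculated as TC50/EC50. Both values came from Huh-7 Luc/Neo ET cells bearing an HCV genotype 1b replicon, and each was averaged from triplicate experiments.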

Hepatitis C virus = assay: Antiviral activity against HCV subtype 1b infected in human HuH-7-Luc/Neo-ET cells by luciferase replicon-reporter gene assay; assay type: functional, organism-based, Hepacivirus hominis
Outline: (§1)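 HCV genotype 1b subgenomic replicon carried in Huh-7 Luc/Neo ET cells. Antiviral EC50 and cytotoxic TC50 were both determined in these cells. Each value is the average of triplicate experiments.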

[2] = Cytotoxicity against human HuH-7-Luc/Neo-ET cells; assay type: cell-based; settings: read-out: TC50 (the source's name); outline: as §1

SMILES | selectivity ratio [1] | EC50 (Hepatitis C virus) | CC50 [2]
CC(C)OC(=O)[C@H](C)N[P@](=O)(OC[C@H]1O[C@@H](n2ccc(=O)[nH]c2=O)[C@](C)(F)[C@@H]1O)Oc1ccccc1 [SOFOSBUVIR] | > 29.2 | 0.03 µM | > 1 µM
CCCCCCCCCC(=O)Oc1ccc(COP(=O)(OCc2ccc(OC(=O)CCCCCCCCC)cc2)OP(=O)([O-])O[C@H](C)[C@H]2O[C@@H](n3ccc(=O)[nH]c3=O)[C@](C)(O)[C@@H]2O)cc1.CCCC[N+](CCCC)(CCCC)CCCC | > 38.5 | 2.6 µM | > 100 µM
CC(C)OC(=O)[C@H](C)N[P@@](=O)(Oc1ccccc1)O[C@H](C)[C@H]1O[C@@H](n2ccc(=O)[nH]c2=O)[C@](C)(O)[C@@H]1O | > 67.1 | 1.49 µM | > 100 µM
CCCCCCCCCC(=O)Oc1ccc(COP(=O)(OCc2ccc(OC(=O)CCCCCCCCC)cc2)OP(=O)([O-])OC[C@H]2O[C@@H](n3ccc(=O)[nH]c3=O)[C@](C)(O)[C@@H]2O)cc1.CCCC[N+](CCCC)(CCCC)CCCC | > 2590 | 0.04 µM | > 100 µM
CCCCCCCCCC(=O)Oc1ccc(COP(=O)(OCc2ccc(OC(=O)CCCCCCCCC)cc2)OP(=O)([O-])O[C@@H](C)[C@H]2O[C@@H](n3ccc(=O)[nH]c3=O)[C@](C)(O)[C@@H]2O)cc1.CCCC[N+](CCCC)(CCCC)CCCC | 3.29 | 25.3 µM | > 83.2 µM
CC(C)OC(=O)[C@H](C)N[P@](=O)(OC[C@H]1O[C@@H](n2ccc(=O)[nH]c2=O)[C@](C)(O)[C@@H]1O)Oc1ccccc1 | 2780 | 0.03 µM | 85.6 µM
CC(C)OC(=O)[C@H](C)N[P@@](=O)(Oc1ccccc1)O[C@@H](C)[C@H]1O[C@@H](n2ccc(=O)[nH]c2=O)[C@](C)(O)[C@@H]1O | > 12.9 | 7.75 µM | > 100 µM

— ChEMBL document CHEMBL4699495, “Synthesis and biological evaluation of 5'-C-methyl nucleotide prodrugs for treating HCV infections” (Bioorg Med Chem Lett, 2020)
